The record followed here is PMC10763849 (Journal of Enzyme Inhibition and Medicinal Chemistry, 2023).

This data set concerns HCT116 (KRAS(mut)/p53(wt)) cells xenograft. As to the kind of experiment: In vivo anti-tumour activity, HCT116 xenograft. Details: species or system BALB/c nude mice. As to conditions: i.p. 10 mg/kg, every 3 d, five times; for body weight changes: BALB/c nude mice; for tumour volume compared with the vehicle group: HCT116 xenograft. In outline:
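Six-week-old BALB/c nude mice received 1 × 10^7 HCT116 cells in 200 µL subcutaneously in the right flank. At 80–120 mm3, mice were randomised into four groups of 5. They were dosed i.p. in PBS pH 7.4 (0.2 ml) every 3 days ×5: vehicle or test compound at 1, 10 or 20 mg/kg; a second study used 10 mg/kg with reference inhibitors. Tumour volume was (min² × max)/2, with body weight recorded; mean ± SD.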

The structures appear in SMILES notation.

For the compound `CN1CCN(Cc2ccc(Nc3ncc(Cl)c(Nc4ccccc4S(=O)(=O)N(C)C)n3)cc2)CC1` [TP0903], the body weight changes result is “stable trend” and the “tumour volume compared with the vehicle group” value is recorded as “smaller than that of the vehicle group”.
As to `O=C(CCCCCCC(=O)Nc1ccccc1)NO` [SAHA, Vorinostat], the body weight changes entry is reported as “stable trend” and the “tumour volume compared with the vehicle group” value is “smaller than that of the vehicle group”.
